Laboratory results from ChEMBL document CHEMBL1153333, “Structure-activity relationship studies of curcumin analogues” (Bioorg Med Chem Lett, 2009).

Key:
[1] = system: PC-3; test: Antiproliferative activity against human PC3 cells after 72 hrs by MTT assay; format: functional, cell-based; conditions: PC-3, 72 h
[2] = system: LNCaP; test: Antiproliferative activity against human LNCAP cells after 72 hrs by MTT assay; format: functional, cell-based
[3] = system: MCF7; test: Antiproliferative activity against human MCF7 cells after 72 hrs by MTT assay; format: functional, cell-based; conditions: MCF7, 72 h
[4] = system: MDA-MB-231; test: Antiproliferative activity against human MDA-MB-231 cells after 72 hrs by MTT assay; format: functional, cell-based; conditions: MDA-MB-231, 72 h
[5] = Antiproliferative activity against human MCF10A cells after 72 hrs by MTT assay; format: cell-based; conditions: MCF-10A
In short: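 Spontaneously immortalized, non-malignant human mammary epithelial MCF-10A cells were exposed to compounds for 72 h. Viability was read by MTT assay, and IC50 was taken from that read-out.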

[6] = system: MCF-10A; test: Ratio of IC50 for human MCF10A cells to IC50 for human PC3 cells
In short: (§1)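 Selectivity ratio is the IC50 on non-malignant MCF-10A cells divided by the IC50 on the cancer cell line.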

[7] = system: LNCaP; test: Ratio of IC50 for human MCF10A cells to IC50 for human LNCAP cells; in short: as §1
[8] = system: MCF7; test: Ratio of IC50 for human MCF10A cells to IC50 for human MCF7 cells; in short: as §1
[9] = system: MDA-MB-231; test: Ratio of IC50 for human MCF10A cells to IC50 for human MDA-MB-231 cells; in short: as §1

Row | SMILES | IC50 [1] [µM] | IC50 [2] [µM] | IC50 [3] [µM] | IC50 [4] [µM] | IC50 [5] [µM] | Ratio IC50 [6] | Ratio IC50 [7] | Ratio IC50 [8] | Ratio IC50 [9]
1 | O=C(/C=C/c1ccc(O)cc1)/C=C/c1ccc(O)cc1 | 9.5 | 5.8 | 6.9 | 3.9 | – | – | – | – | –
2 | COc1cc(OC)c(/C=C/C(=O)/C=C/c2c(OC)cc(OC)cc2OC)c(OC)c1 | 2.1 | 0.5 | 0.4 | 0.6 | > 50 | 25 | 25 | 25 | 25
3 | COc1cccc(/C=C/C(=O)/C=C(O)/C=C/c2cccc(OC)c2)c1 | 40 | 34.7 | 25.9 | 31.9 | – | – | – | – | –
4 | COc1cc(/C=C/C(=O)/C=C/c2cc(OC)c(O)c(OC)c2)cc(OC)c1O | 3.6 | 2.5 | 1.7 | 2.7 | – | – | – | – | –
5 | NS(=O)(=O)Oc1ccc(/C=C/C(=O)/C=C/c2ccc(OS(N)(=O)=O)cc2)cc1 | 5.1 | 5.1 | 3.5 | 4.2 | – | – | – | – | –
6 | COc1cc(/C=C/C(=O)/C=C(O)/C=C/c2cc(OC)c(OS(N)(=O)=O)c(OC)c2)cc(OC)c1OS(N)(=O)=O | 13.1 | 10.4 | 4.7 | 5.5 | – | – | – | – | –
7 | COc1ccc(/C=C/C(=O)/C=C(O)/C=C/c2ccc(OC)c(OS(N)(=O)=O)c2)cc1OS(N)(=O)=O | 7.4 | 7.7 | 5.5 | 6.5 | – | – | – | – | –
8 | COc1cc(/C=C/C(=O)/C=C(O)/C=C/c2ccc(OS(N)(=O)=O)c(OC)c2)ccc1OS(N)(=O)=O | 7.5 | 5.9 | 5.5 | 3.1 | – | – | – | – | –
9 | CC(=O)Oc1ccc(/C=C/C(=O)/C=C(O)/C=C/c2ccc(OC(C)=O)c(OC(C)=O)c2)cc1OC(C)=O | 12.9 | 20.2 | 17.8 | 12.3 | – | – | – | – | –
10 | COc1cc(OC)c(OC)cc1/C=C/C(=O)/C=C/c1cc(OC)c(OC)cc1OC | 4.6 | 1.7 | 2.4 | 2.4 | > 50 | >=5 | >=5 | >=5 | >=5
11 | COc1cc(/C=C/C(=O)/C=C/c2cc(OC)c(OS(N)(=O)=O)c(OC)c2)cc(OC)c1OS(N)(=O)=O | 2.4 | 1.9 | 1.5 | 0.6 | – | – | – | – | –
12 | COc1cc(/C=C/C(=O)/C=C/c2cc(OC)cc(OC)c2)cc(OC)c1 | 2.5 | 2.1 | 2.7 | 1.5 | > 50 | >=5 | >=5 | >=5 | >=5
13 | O=C(/C=C/c1ccc(O)cc1)CC(=O)/C=C/c1ccc(O)cc1 [BISDEMETHOXYCURCUMIN] | 27.3 | 19.7 | 24.3 | 21.9 | – | – | – | – | –

Second part, led by results:

Row | IC50 [1] [µM] | IC50 [2] [µM] | IC50 [3] [µM] | IC50 [4] [µM] | SMILES | IC50 [5] [µM] | Ratio IC50 [6] | Ratio IC50 [7] | Ratio IC50 [8] | Ratio IC50 [9]
14 | 3.9 | 2.7 | 2.4 | 2.8 | COc1cc(/C=C/C(=O)/C=C/c2ccc(O)c(OC)c2)ccc1O | – | – | – | – | –
15 | > 40 | > 40 | > 40 | > 40 | COc1ccc(/C=C/C(=O)/C=C(O)/C=C/c2ccc(OC)c(O)c2)cc1O | – | – | – | – | –
16 | 2.9 | 2.2 | 2.5 | 1.6 | COc1ccc(/C=C/C(=O)/C=C/c2ccc(OC)c(OC)c2)cc1OC | – | – | – | – | –
17 | 16.2 | 12.1 | 15.8 | 20.4 | COc1cc(/C=C/c2cc(/C=C/c3ccc(O)c(OC)c3)n(C)n2)ccc1O | – | – | – | – | –
18 | 19.3 | 20 | 15.1 | 14.3 | COc1cc(/C=C/C(O)=C/C(=O)/C=C/c2ccc(OS(N)(=O)=O)c(OC)c2)ccc1O | – | – | – | – | –
19 | 5.9 | 2.6 | 2.9 | 3.1 | COc1ccc(/C=C/C(=O)/C=C/c2ccc(OC)c(O)c2)cc1O | – | – | – | – | –
20 | 6.1 | 2.4 | 6.6 | 1.7 | COc1cc(/C=C/C(=O)/C=C/c2ccc(OS(N)(=O)=O)c(OC)c2)ccc1OS(N)(=O)=O | – | – | – | – | –
21 | 5.6 | 3.4 | 5.9 | 6.6 | COc1cc(/C=C/c2cc(/C=C/c3ccc(O)c(OC)c3)[nH]n2)ccc1O [CURCUMIN PYRAZOLE] | > 50 | >=5 | >=5 | >=5 | >=5
22 | 19.8 | 19.6 | 21.5 | 25.6 | COc1cc(/C=C/C(=O)CC(=O)/C=C/c2ccc(O)c(OC)c2)ccc1O [CURCUMIN] | 30.1 | – | – | – | –
23 | 5.9 | 3.9 | 5.4 | 4.9 | COc1ccc(/C=C/C(=O)/C=C(O)/C=C/c2ccc(OC)c(OC)c2)cc1OC [DIMETHYLCURCUMIN] | 31.5 | – | – | – | –
24 | 20.9 | 6.8 | 15.4 | 7.2 | COc1cc(/C=C/C(O)=C/C(=O)/C=C/c2ccc(OC)c(OC)c2)ccc1O [METHYLCURCUMIN] | – | – | – | – | –
